The source made the active and inactive calls. No cut-off for these calls is given here.
Tests used:
Staphylococcus aureus [1] = test: Antibacterial activity against methicillin-susceptible Staphylococcus aureus ATCC 13709 assessed as bacterial killing at 10 times MIC after 6 hrs in PBS-nutrient depleted medium; assay type: functional, organism-based
[2] = AUC (0 to 24 hrs) in human at 10 mg/kg once daily; assay type: ADME, organism-based; set-up: time < 24 hr, dose 10 mg/kg; conditions: plasma
Staphylococcus aureus [3] = test: Antibacterial activity against methicillin-resistant Staphylococcus aureus ATCC 33591 assessed as change in bacterial burden at 2.5 mg/liter after 24 hrs; assay type: functional
Method in brief: (§1)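 In vitro kinetic model: spinner flask with 0.45-μm filter and prefilter, stirred, M-H broth at 37°C, starting inoculum approx. 5 × 10⁵ CFU/ml. Single initial drug dose of 1.0 to 40 mg/liter, with flow set to give a half-life of approx. 8 h. Viable counts at 0, 2, 4, 6, 8, 12 and 24 h. Duplicate runs per strain and concentration.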

Staphylococcus aureus [4] = test: Antibacterial activity against methicillin-susceptible Staphylococcus aureus ATCC 13709 assessed as change in bacterial burden at 40 mg/liter after 8 hrs; assay type: functional
[5] = Ratio of AUC in in vitro kinetic model containing Mueller-Hinton broth and methicillin-susceptible Staphylococcus aureus ATCC 13709 to MIC for methicillin-susceptible Staphylococcus aureus ATCC 13709 in bacterial killing stage; assay type: functional
Staphylococcus aureus [6] = test: Antibacterial activity against methicillin-susceptible Staphylococcus aureus ATCC 13709 in MH-broth; assay type: functional, organism-based
Staphylococcus aureus [7] = test: Antibacterial activity against methicillin-resistant Staphylococcus aureus ATCC 33591 assessed as change in bacterial burden at 2.5 mg/liter after 4 hrs; assay type: functional; method in brief: as §1
Staphylococcus aureus [8] = test: Antibacterial activity against methicillin-resistant Staphylococcus aureus ATCC 33591 assessed as change in bacterial burden at 20 mg/liter after 8 hrs; assay type: functional; method in brief: as §1
Staphylococcus aureus [9] = test: Antibacterial activity against methicillin-susceptible Staphylococcus aureus ATCC 13709 assessed as change in bacterial burden at 5 mg/liter after 24 hrs; assay type: functional
Staphylococcus aureus [10] = test: Antibacterial activity against methicillin-susceptible Staphylococcus aureus ATCC 13709 assessed as change in bacterial burden at 20 mg/liter after 12 hrs; assay type: functional
Staphylococcus aureus [11] = test: Antibacterial activity against methicillin-resistant Staphylococcus aureus ATCC 33591 assessed as change in bacterial burden at 5 mg/liter after 6 hrs; assay type: functional; method in brief: as §1
Staphylococcus aureus [12] = test: Antibacterial activity against methicillin-resistant Staphylococcus aureus COL infected New Zealand white rabbit endocarditis model assessed as reduction in mean aortic vegetation titer at 30 mg/kg, iv twice daily after 4 days; assay type: functional, Aorta
Staphylococcus aureus [13] = test: Antibacterial activity against methicillin-susceptible Staphylococcus aureus ATCC 13709 assessed as change in bacterial burden at 10 mg/liter after 6 hrs; assay type: functional; method in brief: as §1
Staphylococcus aureus [14] = test: Antibacterial activity against methicillin-susceptible Staphylococcus aureus ATCC 13709 assessed as bacterial regrowth at 5 mg/liter Cmax; assay type: functional, organism-based
Staphylococcus aureus [15] = test: Antibacterial activity against methicillin-susceptible Staphylococcus aureus ATCC 13709 assessed as change in bacterial burden at 20 mg/liter after 24 hrs; assay type: functional
Staphylococcus aureus [16] = test: Antibacterial activity against methicillin-susceptible Staphylococcus aureus ATCC 13709 assessed as change in bacterial burden at 20 mg/liter after 2 hrs; assay type: functional
Staphylococcus aureus [17] = test: Antibacterial activity against methicillin-resistant Staphylococcus aureus ATCC 33591 assessed as bacterial killing at 10 times MIC after 6 hrs in MH-broth; assay type: functional, organism-based
Method in brief: (§2)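 Strain diluted in M-H broth to approx. 10⁵ CFU/ml and grown 6 h into log phase, then split. Broth tubes got drug at 10× MIC directly. PBS tubes were transferred to PBS and held 3 h more, then dosed at 10× MIC. Growth controls were run in each medium. Viable counts at 0, 3, 6, 9, 12 and 24 h. Run in duplicate.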

Staphylococcus aureus [18] = test: Antibacterial activity against methicillin-susceptible Staphylococcus aureus ATCC 13709 assessed as bacterial killing at 10 times MIC after 6 hrs in MH-broth; assay type: functional, organism-based
Staphylococcus aureus [19] = test: Antibacterial activity against methicillin-resistant Staphylococcus aureus ATCC 33591 assessed as change in bacterial burden at 10 mg/liter after 12 hrs; assay type: functional; method in brief: as §1
Staphylococcus aureus [20] = test: Antibacterial activity against methicillin-resistant Staphylococcus aureus ATCC 33591 assessed as change in bacterial burden at 5 mg/liter after 8 hrs; assay type: functional; method in brief: as §1
Staphylococcus aureus [21] = test: Antibacterial activity against methicillin-susceptible Staphylococcus aureus ATCC 13709 assessed as change in bacterial burden at 40 mg/liter after 4 hrs; assay type: functional
Staphylococcus aureus [22] = test: Antibacterial activity against methicillin-resistant Staphylococcus aureus ATCC 33591 assessed as bacterial killing at 10 times MIC after 24 hrs in MH-broth; assay type: functional, organism-based; method in brief: as §2
Staphylococcus aureus [23] = test: Antibacterial activity against methicillin-susceptible Staphylococcus aureus ATCC 13709 assessed as change in bacterial burden at 2.5 mg/liter after 24 hrs; assay type: functional; method in brief: as §1
Staphylococcus aureus [24] = test: Antibacterial activity against methicillin-susceptible Staphylococcus aureus ATCC 13709 assessed as bacterial killing at 0.5 to 50 times MIC after 24 hrs; assay type: functional
Method in brief: (§3)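 Static time-kill in M-H broth, in M-H broth with 40 g/liter fatty-acid-free purified human albumin, or in M-H broth with inactivated 50% human serum. Inoculum approx. 5 × 10⁵ CFU/ml, drug at 0.5, 1, 2.5, 5, 10, 25 and 50× MIC, 37°C. Samples at 0, 3, 6, 12 and 24 h plated on blood agar, counted after 24 h. Detection limit 5 × 10¹ CFU/ml. Run in duplicate.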

Staphylococcus aureus [25] = test: Antibacterial activity against methicillin-susceptible Staphylococcus aureus ATCC 13709 assessed as bacterial regrowth at 40 mg/liter Cmax; assay type: functional, organism-based
Staphylococcus aureus [26] = test: Antibacterial activity against methicillin-susceptible Staphylococcus aureus ATCC 13709 assessed as change in bacterial burden at 1 mg/liter after 4 hrs; assay type: functional
Staphylococcus aureus [27] = test: Antibacterial activity against methicillin-susceptible Staphylococcus aureus ATCC 13709 assessed as change in bacterial burden at 40 mg/liter after 6 hrs; assay type: functional
[28] = Cmax in human at 10 mg/kg once daily; assay type: ADME, organism-based; set-up: dose 10 mg/kg; conditions: in vivo
Staphylococcus aureus [29] = test: Antibacterial activity against methicillin-resistant Staphylococcus aureus ATCC 33591 assessed as change in bacterial burden at 2.5 mg/liter after 12 hrs; assay type: functional; method in brief: as §1
Staphylococcus aureus [30] = test: Antibacterial activity against methicillin-susceptible Staphylococcus aureus ATCC 13709 assessed as change in bacterial burden at 1 mg/liter after 12 hrs; assay type: functional; method in brief: as §1
Staphylococcus aureus [31] = test: Antibacterial activity against methicillin-susceptible Staphylococcus aureus ATCC 13709 assessed as change in bacterial burden at 2.5 mg/liter after 6 hrs; assay type: functional
Staphylococcus aureus [32] = test: Antibacterial activity against methicillin-resistant Staphylococcus aureus ATCC 33591 assessed as change in bacterial burden at 2.5 mg/liter after 8 hrs; assay type: functional; method in brief: as §1
Staphylococcus aureus [33] = test: Antibacterial activity against methicillin-susceptible Staphylococcus aureus ATCC 13709 assessed as change in bacterial burden at 10 mg/liter after 24 hrs; assay type: functional; method in brief: as §1
Staphylococcus aureus [34] = test: Antibacterial activity against methicillin-resistant Staphylococcus aureus ATCC 33591 assessed as change in bacterial burden at 10 mg/liter after 6 hrs; assay type: functional; method in brief: as §1
Staphylococcus aureus [35] = test: Antibacterial activity against methicillin-resistant Staphylococcus aureus ATCC 33591 assessed as bacterial killing at 0.5 to 50 times MIC after 24 hrs in presence of 50% human serum; assay type: functional, organism-based; method in brief: as §3
Staphylococcus aureus [36] = test: Antibacterial activity against methicillin-resistant Staphylococcus aureus ATCC 33591 assessed as change in bacterial burden at 2.5 mg/liter after 6 hrs; assay type: functional; method in brief: as §1

For `CCCCCCCCCCNCCN[C@@]1(C)C[C@H](O[C@H]2[C@H](Oc3c4cc5cc3Oc3ccc(cc3Cl)[C@@H](O)[C@@H](NC(=O)[C@@H](CC(C)C)NC)C(=O)N[C@@H](CC(N)=O)C(=O)N[C@H]5C(=O)N[C@H]3C(=O)N[C@H](C(=O)N[C@H](C(=O)O)c5cc(O)c(CNCP(=O)(O)O)c(O)c5-c5cc3ccc5O)[C@H](O)c3ccc(c(Cl)c3)O4)O[C@H](CO)[C@@H](O)[C@@H]2O)O[C@@H](C)[C@H]1O` [TELAVANCIN], the Activity (Staphylococcus aureus [1]) was “Active”, the AUC at 24 h [2] was 51000 ng·h/mL and the deltalog10CFU/ml (Staphylococcus aureus [3]) was -3.6. For the same molecule, the deltalog10CFU/ml (Staphylococcus aureus [4]) was -4.7, the RatioAUC/MIC [5] was 404 and the Activity (Staphylococcus aureus [6]) was “Dose-dependent effect”. The deltalog10CFU/ml (Staphylococcus aureus [7]) was -1.7, the deltalog10CFU/ml (Staphylococcus aureus [8]) was -3.5 and the deltalog10CFU/ml (Staphylococcus aureus [9]) was -4.7. It also gave a deltalog10CFU/ml (Staphylococcus aureus [10]) of -4.6, a deltalog10CFU/ml (Staphylococcus aureus [11]) of -3.1 and a log10CFU/g (Staphylococcus aureus [12]) of 4.7. For the same molecule, the deltalog10CFU/ml (Staphylococcus aureus [13]) was -3.3, the Activity (Staphylococcus aureus [14]) was “Active” and the deltalog10CFU/ml (Staphylococcus aureus [15]) was -4.6. For the same molecule, the deltalog10CFU/ml (Staphylococcus aureus [16]) was -1.3, the Activity (Staphylococcus aureus [17]) was “Active” and the Activity (Staphylococcus aureus [18]) was “Active”. The deltalog10CFU/ml (Staphylococcus aureus [19]) was -5.1, the deltalog10CFU/ml (Staphylococcus aureus [20]) was -3.6 and the deltalog10CFU/ml (Staphylococcus aureus [21]) was -2.8. The Activity (Staphylococcus aureus [22]) was “Active”, the deltalog10CFU/ml (Staphylococcus aureus [23]) was -2.9 and the LCK (Staphylococcus aureus [24]) was greater than 3. For the same molecule, the Activity (Staphylococcus aureus [25]) was “Active”, the deltalog10CFU/ml (Staphylococcus aureus [26]) was -1.3 and the deltalog10CFU/ml (Staphylococcus aureus [27]) was -4.7. The Cmax [28] was 5200 ng/mL, the deltalog10CFU/ml (Staphylococcus aureus [29]) was -4.2 and the deltalog10CFU/ml (Staphylococcus aureus [30]) was -2.6. The deltalog10CFU/ml (Staphylococcus aureus [31]) was -2.6, the deltalog10CFU/ml (Staphylococcus aureus [32]) was -3.2 and the deltalog10CFU/ml (Staphylococcus aureus [33]) was -4.5. The deltalog10CFU/ml (Staphylococcus aureus [34]) was -3, the Activity (Staphylococcus aureus [35]) was “Active” and the deltalog10CFU/ml (Staphylococcus aureus [36]) was -2.7.
